{
  "source": "ChEMBL document CHEMBL1138683",
  "about": "(J Med Chem, 2004)",
  "key": {"Mus musculus [1]": {"system": "Mus musculus", "assay": "Anti convulsant activity administered intra peritoneally to mouse at maximal electroshock test at 4 hr after the drug administered with dose of 300 mg/kg; 1/1= No of animals protected /No of animals tested", "type": "functional"}, "[2]": {"assay": "Anti convulsant activity administered intra peritoneally to mouse for toxicity at 0.5 hr with dose of 100 mg/kg; 0/8= No of animals exhibiting toxicity /No of animals tested", "type": "organism-based", "set-up": "dose 100 mg/kg", "settings": "in vivo, ip"}, "Mus musculus [3]": {"system": "Mus musculus", "assay": "Anti convulsant activity administered intra peritoneally to mouse for subcutaneous metrazol test at 0.5 h with dose of 300 mg/kg; 0/1= No of animals protected /No of animals tested", "type": "functional"}, "Rattus norvegicus [4]": {"system": "Rattus norvegicus", "assay": "Anticonvulsant activity after oral administration of 50 mg/kg dose after 15 min in rats; +++ means 75% of the animals protected", "type": "functional, organism-based", "set-up": "dose 50 mg/kg", "how_it_was_run": "(§1)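 Oral dosing of rats at a single dose, compound dissolved or suspended in 0.5% methylcellulose. Protection in the MES or scMet test checked 15 min, 30 min, 1 h, 2 h and 4 h after dosing. Scored as 25/50/75/100% of animals protected (+ to ++++), – for none.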"}, "Mus musculus [5]": {"system": "Mus musculus", "assay": "Anti convulsant activity administered intra peritoneally to mouse at maximal electroshock test at 0.5 h after the drug administered with dose of 30 mg/kg; 0/1= No of animals protected /No of animals tested", "type": "functional"}, "Mus musculus [6]": {"system": "Mus musculus", "assay": "Quantitative Anticonvulsant activity administered intraperitoneally to mouse for protective index in maximal electro shock test;TD50/ED50", "type": "functional", "how_it_was_run": "(§2)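 Mice dosed intraperitoneally with compound dissolved or suspended in 0.5% methylcellulose (0.01 mL per gram body weight). […] Protective index calculated as TD50/ED50 for each seizure test.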"}, "Rattus norvegicus [7]": {"system": "Rattus norvegicus", "assay": "Quantitative Anticonvulsant activity administered orally to rat for protective index in maximal electro shock test;TD50/ED50", "type": "functional", "how_it_was_run": "(§3)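 Oral dosing in rats with compound dissolved or suspended in 0.5% methylcellulose (0.04 mL per 10 g body weight). […] Protective index taken as TD50/ED50 for each test.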"}, "Rattus norvegicus [8]": {"system": "Rattus norvegicus", "assay": "Quantitative Anticonvulsant activity administered orally to rat for protective index in subcutaneous metrazol test", "type": "functional", "how_it_was_run": "as §3"}, "Rattus norvegicus [9]": {"system": "Rattus norvegicus", "assay": "Anticonvulsant activity after oral administration of 30 mg/kg dose after 15 min in rats;+means 25% of the animals protected", "type": "functional, organism-based", "set-up": "dose 30 mg/kg", "how_it_was_run": "as §1"}, "Mus musculus [10]": {"system": "Mus musculus", "assay": "Quantitative Anticonvulsant activity administered intraperitoneally to mouse for maximal electro shock test; The interval in parenthesis stands for 95% confidence interval", "type": "functional", "settings": "ip", "how_it_was_run": "as §2"}, "[11]": {"assay": "Anti convulsant activity administered intra peritoneally to mouse for toxicity at 4 hr with dose of 300 mg/kg; 1/2= No of animals exhibiting toxicity /No of animals tested", "type": "organism-based", "set-up": "dose 300 mg/kg", "settings": "in vivo, ip"}, "Mus musculus [12]": {"system": "Mus musculus", "assay": "Anti convulsant activity administered intra peritoneally to mouse at maximal electroshock test at 4 hr after the drug administered with dose of 100 mg/kg; 0/1= No of animals protected /No of animals tested", "type": "functional"}, "Rattus norvegicus [13]": {"system": "Rattus norvegicus", "assay": "Quantitative Anticonvulsant activity administered orally to rat at maximal electro shock test; the interval in parenthesis stands for 95% confidence interval", "type": "functional", "settings": "po", "how_it_was_run": "as §3"}, "Mus musculus [14]": {"system": "Mus musculus", "assay": "Anticonvulsant activity administered intraperitoneally to mouse for toxicity at 4 hr with dose of 30 mg/kg", "type": "functional", "settings": "route intraperitoneal", "how_it_was_run": "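Mice given compound i.p. at 30, 100 or 300 mg/kg, dissolved or suspended in 0.5% methylcellulose. Toxicity scored 0.5 h and 4 h after dosing, recorded as number of animals showing toxicity per number tested.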"}, "Mus musculus [15]": {"system": "Mus musculus", "assay": "Anti convulsant activity administered intra peritoneally to mouse for subcutaneous metrazol test at 4 hr after the drug administered with dose of 100 mg/kg; 0/1= No of animals protected /No of animals tested", "type": "functional"}, "Mus musculus [16]": {"system": "Mus musculus", "assay": "Anti convulsant activity administered intra peritoneally to mouse at maximal electroshock test at 4 hr after the drug administered with dose of 30 mg/kg; 0/1= No of animals protected /No of animals tested", "type": "functional"}, "Rattus norvegicus [17]": {"system": "Rattus norvegicus", "assay": "Anticonvulsant activity after oral administration of 30 mg/kg dose after 1 hr in rats; +++ means 75% of the animals protected", "type": "functional, organism-based", "set-up": "dose 30 mg/kg", "how_it_was_run": "as §1"}, "Mus musculus [18]": {"system": "Mus musculus", "assay": "Anti convulsant activity administered intra peritoneally to mouse for subcutaneous metrazol test at 4 hr with dose of 300 mg/kg; 3/5= No of animals protected /No of animals tested", "type": "functional"}, "Mus musculus [19]": {"system": "Mus musculus", "assay": "Anti convulsant activity administered intra peritoneally to mouse at maximal electroshock test at 0.5 hr after the drug administered with dose of 100 mg/kg; 3/3= No of animals protected /No of animals tested", "type": "functional"}, "Rattus norvegicus [20]": {"system": "Rattus norvegicus", "assay": "Anticonvulsant activity after oral administration of 30 mg/kg dose after 2 hr in rats; ++++ means 100% of the animals protected", "type": "functional, organism-based", "set-up": "dose 30 mg/kg", "how_it_was_run": "as §1"}, "Mus musculus [21]": {"system": "Mus musculus", "assay": "Anti convulsant activity administered intra peritoneally to mouse at maximal electroshock test at 4 hr after the drug administered with dose of 100 mg/kg; 0/3= No of animals protected /No of animals tested", "type": "functional"}, "[22]": {"assay": "Anti convulsant activity administered intra peritoneally to mouse for toxicity at 0.5 hr with dose of 300 mg/kg; 0/4= No of animals exhibiting toxicity /No of animals tested", "type": "organism-based", "set-up": "dose 300 mg/kg", "settings": "in vivo, ip"}, "Mus musculus [23]": {"system": "Mus musculus", "assay": "Anti convulsant activity administered intra peritoneally to mouse for subcutaneous metrazol test at 4 hr after the drug administered with dose of 30 mg/kg; 0/1= No of animals protected /No of animals tested", "type": "functional", "settings": "route intraperitoneal"}, "Rattus norvegicus [24]": {"system": "Rattus norvegicus", "assay": "Anticonvulsant activity after oral administration of 30 mg/kg dose after 30 min in rats; ++ means 50% of the animals protected", "type": "functional, organism-based", "set-up": "dose 30 mg/kg", "how_it_was_run": "as §1"}, "Mus musculus [25]": {"system": "Mus musculus", "assay": "Quantitative Anticonvulsant activity administered intraperitoneally to mouse for protective index in subcutaneous metrazol test", "type": "functional", "how_it_was_run": "as §2"}, "Mus musculus [26]": {"system": "Mus musculus", "assay": "Anti convulsant activity administered intra peritoneally to mouse at maximal electroshock test at 0.5 hr after the drug administered with dose of 300 mg/kg; 1/1= No of animals protected /No of animals tested", "type": "functional"}, "Rattus norvegicus [27]": {"system": "Rattus norvegicus", "assay": "Quantitative Anticonvulsant activity administered orally to rat for subcutaneous metrazol test", "type": "functional", "how_it_was_run": "as §3"}, "[28]": {"assay": "Quantitative Anticonvulsant activity administered intraperitoneally to mouse for toxicity", "settings": "in vivo, ip", "how_it_was_run": "as §2"}, "[29]": {"assay": "Anti convulsant activity administered intra peritoneally to mouse for toxicity at 4 hr with dose of 100 mg/kg; 0/4= No of animals exhibiting toxicity /No of animals tested", "type": "organism-based", "set-up": "dose 100 mg/kg", "settings": "in vivo, ip"}, "[30]": {"assay": "Anti convulsant activity administered intra peritoneally to mouse for toxicity at 0.5 hr with dose of 30 mg/kg; 0/4= No of animals exhibiting toxicity /No of animals tested", "type": "organism-based", "set-up": "dose 30 mg/kg", "settings": "in vivo, ip"}, "Rattus norvegicus [31]": {"system": "Rattus norvegicus", "assay": "Anticonvulsant activity after oral administration of 50 mg/kg dose after 30 min in rats; ++ means 50% of the animals protected", "type": "functional, organism-based", "set-up": "dose 50 mg/kg", "how_it_was_run": "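Rats dosed orally with compound dissolved or suspended in 0.5% methylcellulose (0.04 mL per 10 g body weight). Anticonvulsant protection (MES or scMet) and toxicity scored at 15 min, 30 min, 1 h, 2 h and 4 h after dosing. Graded in steps of 25% of animals protected or showing toxicity.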"}, "Rattus norvegicus [32]": {"system": "Rattus norvegicus", "assay": "Anticonvulsant activity after oral administration of 30 mg/kg dose after 4 hr in rats; + means 25% of the animals protected", "type": "functional, organism-based", "set-up": "dose 30 mg/kg", "how_it_was_run": "as §1"}, "Mus musculus [33]": {"system": "Mus musculus", "assay": "Anti convulsant activity administered intra peritoneally to mouse for subcutaneous metrazol test at 0.5 hr with dose of 30 mg/kg; 0/1= No of animals protected /No of animals tested", "type": "functional"}},
  "data": [
    {"compound": "CC1(C)C(C(=O)NC(N)=O)C1(C)C", "note": "[2,2,3,3-TETRAMETHYLCYCLOPROPANECARBONYLUREA]", "values": [
      {"measurement": "Activity", "setting": "Mus musculus [1]", "value": 1},
      {"measurement": "Toxicity", "setting": "[2]", "value": 0},
      {"measurement": "Activity", "setting": "Mus musculus [3]", "value": 0},
      {"measurement": "Anticonvulsant Activity", "setting": "Rattus norvegicus [4]", "value": "75% of the animals protected"},
      {"measurement": "Activity", "setting": "Mus musculus [5]", "value": 0},
      {"measurement": "Ratio", "setting": "Mus musculus [6]", "value": 1.9},
      {"measurement": "Ratio", "setting": "Rattus norvegicus [7]", "value": 18.5},
      {"measurement": "Activity", "setting": "Rattus norvegicus [8]", "value": 5.9},
      {"measurement": "Activity", "setting": "Rattus norvegicus [9]", "value": "100% of the animals protected"},
      {"measurement": "ED50", "setting": "Mus musculus [10]", "value": 90, "unit": "mg/kg"},
      {"measurement": "Toxicity", "setting": "[11]", "value": 1},
      {"measurement": "Activity", "setting": "Mus musculus [12]", "value": 0},
      {"measurement": "ED50", "setting": "Rattus norvegicus [13]", "value": 29, "unit": "mg/kg"},
      {"measurement": "Toxicity", "setting": "Mus musculus [14]", "value": 0},
      {"measurement": "Activity", "setting": "Mus musculus [15]", "value": 0},
      {"measurement": "Activity", "setting": "Mus musculus [16]", "value": 0},
      {"measurement": "Activity", "setting": "Rattus norvegicus [17]", "value": "100% of the animals protected"},
      {"measurement": "Activity", "setting": "Mus musculus [18]", "value": 3},
      {"measurement": "Activity", "setting": "Mus musculus [19]", "value": 3},
      {"measurement": "Activity", "setting": "Rattus norvegicus [20]", "value": "100% of the animals protected"},
      {"measurement": "Activity", "setting": "Mus musculus [21]", "value": 0},
      {"measurement": "Toxicity", "setting": "[22]", "value": 0},
      {"measurement": "Activity", "setting": "Mus musculus [23]", "value": 0},
      {"measurement": "Activity", "setting": "Rattus norvegicus [24]", "value": "100% of the animals protected"},
      {"measurement": "Anticonvulsant", "setting": "Mus musculus [25]", "value": 1.6},
      {"measurement": "Activity", "setting": "Mus musculus [26]", "value": 1},
      {"measurement": "ED50", "setting": "Rattus norvegicus [27]", "value": 92, "unit": "mg/kg"},
      {"measurement": "TD50", "setting": "[28]", "value": 168, "unit": "mg/kg"},
      {"measurement": "Toxicity", "setting": "[29]", "value": 0},
      {"measurement": "Toxicity", "setting": "[30]", "value": 0},
      {"measurement": "Activity", "setting": "Rattus norvegicus [31]", "value": "100% of the animals protected"},
      {"measurement": "Activity", "setting": "Rattus norvegicus [32]", "value": "100% of the animals protected"},
      {"measurement": "Activity", "setting": "Mus musculus [33]", "value": 0}
    ]}
  ]
}
